Assay results from ChEMBL document CHEMBL4616614, “Discovery of thieno[2,3-d]pyrimidin-4(3H)-one derivatives as a new class of ROCK inhibitors” (Bioorg Med Chem Lett, 2020).

How the values were obtained:
[1] = target: Rho-associated protein kinase 1 (Homo sapiens, UniProt Q13464); test: Inhibition of recombinant human ROCK1 (17 to 535 residues) using KEAKEKRQEQIAKRRRLSSLRASTSKSGGSQK as substrate incubated for 40 mins in presence of [gamma-33P]ATP by radiometric scintillation assay
Outline: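 IC50 values determined through a commercial kinase profiling service, with ATP at 10 µM.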

[2] = target: Rho-associated protein kinase 2 (Homo sapiens, UniProt O75116); test: Inhibition of recombinant human ROCK2 (11 to 552 residues) using KEAKEKRQEQIAKRRRLSSLRASTSKSGGSQK as substrate incubated for 40 mins in presence of [gamma-33P]ATP by radiometric scintillation assay
Rho-associated protein kinase 2, sequence (O75116 whole entry, the tested form may be a part): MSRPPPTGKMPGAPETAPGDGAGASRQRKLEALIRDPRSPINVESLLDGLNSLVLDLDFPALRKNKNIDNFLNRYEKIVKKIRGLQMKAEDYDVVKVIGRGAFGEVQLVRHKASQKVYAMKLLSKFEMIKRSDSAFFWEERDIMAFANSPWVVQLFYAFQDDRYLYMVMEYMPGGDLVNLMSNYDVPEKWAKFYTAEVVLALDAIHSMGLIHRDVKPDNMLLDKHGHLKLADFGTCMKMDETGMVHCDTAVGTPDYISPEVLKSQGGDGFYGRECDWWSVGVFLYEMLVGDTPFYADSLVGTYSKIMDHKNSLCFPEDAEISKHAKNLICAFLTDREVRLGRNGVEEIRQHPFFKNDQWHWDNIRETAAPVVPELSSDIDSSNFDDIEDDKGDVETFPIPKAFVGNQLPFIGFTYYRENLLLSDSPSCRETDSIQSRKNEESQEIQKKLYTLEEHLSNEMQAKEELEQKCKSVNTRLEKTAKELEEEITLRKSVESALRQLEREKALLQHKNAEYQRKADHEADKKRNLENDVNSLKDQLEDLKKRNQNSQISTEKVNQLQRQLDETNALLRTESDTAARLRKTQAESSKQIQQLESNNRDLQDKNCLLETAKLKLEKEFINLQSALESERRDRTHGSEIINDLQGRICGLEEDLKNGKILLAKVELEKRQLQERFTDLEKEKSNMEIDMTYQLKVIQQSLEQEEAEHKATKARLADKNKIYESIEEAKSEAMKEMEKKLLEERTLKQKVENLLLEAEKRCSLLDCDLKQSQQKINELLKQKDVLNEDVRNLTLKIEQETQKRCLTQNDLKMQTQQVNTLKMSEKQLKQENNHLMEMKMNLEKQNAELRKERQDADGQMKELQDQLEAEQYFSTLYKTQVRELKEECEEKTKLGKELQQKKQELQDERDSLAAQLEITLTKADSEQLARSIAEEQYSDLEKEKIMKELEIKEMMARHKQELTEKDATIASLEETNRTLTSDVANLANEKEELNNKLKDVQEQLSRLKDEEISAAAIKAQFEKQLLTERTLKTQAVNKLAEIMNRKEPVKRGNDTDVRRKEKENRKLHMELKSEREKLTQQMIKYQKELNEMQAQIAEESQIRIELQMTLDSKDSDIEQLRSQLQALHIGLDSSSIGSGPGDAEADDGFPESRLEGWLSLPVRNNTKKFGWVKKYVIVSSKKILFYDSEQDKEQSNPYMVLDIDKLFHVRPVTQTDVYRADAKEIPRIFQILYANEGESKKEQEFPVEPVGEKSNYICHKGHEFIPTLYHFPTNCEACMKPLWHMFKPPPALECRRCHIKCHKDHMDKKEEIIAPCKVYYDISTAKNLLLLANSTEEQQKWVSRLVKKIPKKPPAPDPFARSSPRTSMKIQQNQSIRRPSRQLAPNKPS

Rho-associated protein kinase 1, sequence (Q13464 whole entry, the tested form may be a part): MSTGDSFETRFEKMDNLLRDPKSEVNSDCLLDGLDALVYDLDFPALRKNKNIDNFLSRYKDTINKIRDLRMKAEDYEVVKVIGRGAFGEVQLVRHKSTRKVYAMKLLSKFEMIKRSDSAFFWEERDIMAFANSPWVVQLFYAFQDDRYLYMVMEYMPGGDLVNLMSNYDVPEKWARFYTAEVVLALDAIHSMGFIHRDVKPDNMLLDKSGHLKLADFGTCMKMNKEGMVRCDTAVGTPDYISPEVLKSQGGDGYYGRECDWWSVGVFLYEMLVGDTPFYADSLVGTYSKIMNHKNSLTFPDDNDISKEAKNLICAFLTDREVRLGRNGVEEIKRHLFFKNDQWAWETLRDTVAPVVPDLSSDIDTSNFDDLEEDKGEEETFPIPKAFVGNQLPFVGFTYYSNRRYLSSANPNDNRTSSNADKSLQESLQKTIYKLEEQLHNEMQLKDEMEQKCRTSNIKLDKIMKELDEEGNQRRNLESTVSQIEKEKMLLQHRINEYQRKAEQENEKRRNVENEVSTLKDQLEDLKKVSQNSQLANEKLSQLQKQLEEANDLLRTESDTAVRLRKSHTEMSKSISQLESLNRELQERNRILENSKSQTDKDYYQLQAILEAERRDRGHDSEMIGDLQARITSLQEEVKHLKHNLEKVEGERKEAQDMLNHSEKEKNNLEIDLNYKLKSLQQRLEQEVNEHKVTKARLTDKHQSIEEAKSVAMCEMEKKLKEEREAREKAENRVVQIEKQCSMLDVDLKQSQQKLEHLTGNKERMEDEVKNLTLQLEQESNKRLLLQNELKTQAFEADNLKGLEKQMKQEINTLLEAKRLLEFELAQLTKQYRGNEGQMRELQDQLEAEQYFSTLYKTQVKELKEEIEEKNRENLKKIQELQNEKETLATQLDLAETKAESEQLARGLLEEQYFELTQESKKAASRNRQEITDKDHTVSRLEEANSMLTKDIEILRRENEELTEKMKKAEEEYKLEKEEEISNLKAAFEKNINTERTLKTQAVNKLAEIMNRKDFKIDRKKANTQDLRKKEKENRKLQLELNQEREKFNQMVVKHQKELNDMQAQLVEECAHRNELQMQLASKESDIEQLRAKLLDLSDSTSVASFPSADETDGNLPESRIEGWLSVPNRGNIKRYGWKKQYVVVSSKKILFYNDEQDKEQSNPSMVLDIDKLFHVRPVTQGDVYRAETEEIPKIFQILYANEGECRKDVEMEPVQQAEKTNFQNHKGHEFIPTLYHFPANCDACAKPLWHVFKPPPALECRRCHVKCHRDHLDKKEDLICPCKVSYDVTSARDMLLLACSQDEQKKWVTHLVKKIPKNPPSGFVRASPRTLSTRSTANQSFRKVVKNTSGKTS

Row | SMILES | IC50 [1] | IC50 [2]
1 | COc1cc(Cn2cnc3sc(-c4ccnc(N)c4)cc3c2=O)cc(OC)c1 | > 10 µM | 0.058 µM
2 | COc1cccc(Cn2cnc3sc(-c4ccc5[nH]ncc5c4)cc3c2=O)c1 | 0.02 µM | 0.002 µM
3 | COc1cc(Cn2cnc3sc(-c4ccnc5[nH]ccc45)cc3c2=O)cc(OC)c1 | 0.074 µM | 0.004 µM
4 | COc1cccc(Cn2cnc3cc(-c4ccc5[nH]ncc5c4)ccc3c2=O)c1 | 3.11 µM | 0.088 µM
5 | COc1cccc(Cn2cnc3sc(-c4ccc(-c5ccncc5)cc4)cc3c2=O)c1 | > 10 µM | > 10 µM
6 | COc1cccc(Cn2cnc3sc(-c4cccnc4)cc3c2=O)c1 | > 10 µM | 3.48 µM
7 | COc1ccc(Cn2cnc3sc(-c4ccnc5[nH]ccc45)cc3c2=O)cc1 | 0.013 µM | 0.002 µM
8 | COc1cccc(Cn2cnc3sc(-c4cccc5[nH]ccc45)cc3c2=O)c1 | > 10 µM | 0.583 µM
9 | Nc1cc(-c2cc3c(=O)n(Cc4cccc(C(F)(F)F)c4)cnc3s2)ccn1 | 0.49 µM | 0.025 µM
10 | COc1cccc(Cn2cnc3sc(-c4ccnc5[nH]ccc45)cc3c2=O)c1 | 0.004 µM | 0.001 µM
11 | COc1ccc(Cn2cnc3sc(-c4ccnc(N)c4)cc3c2=O)cc1 | 1.44 µM | 0.046 µM
12 | COc1ccc(Cn2cnc3sc(-c4ccnc(N)c4)cc3c2=O)cc1OC | > 10 µM | 0.219 µM
13 | COc1ccc(Cn2cnc3sc(-c4ccnc5[nH]ccc45)cc3c2=O)cc1OC | 0.025 µM | 0.004 µM
14 | COc1cccc(Cn2cnc3sc(-c4ccnc(N)c4)cc3c2=O)c1 | 0.018 µM | 0.001 µM
15 | COc1cccc(Cn2cnc3sc(-c4ccncc4)cc3c2=O)c1 | 0.045 µM | 0.006 µM
16 | Nc1cc(-c2cc3c(=O)n(Cc4cccc(F)c4)cnc3s2)ccn1 | 0.034 µM | 0.005 µM
17 | O=c1c2cc(-c3ccnc4[nH]ccc34)sc2ncn1Cc1cccc(C(F)(F)F)c1 | 0.11 µM | 0.007 µM
18 | COc1cccc(Cn2cnc3sc(-c4ccnc(OC)c4)cc3c2=O)c1 | > 10 µM | 6.91 µM
19 | COc1cccc(Cn2cnc3sc(-c4ccnc(C)c4)cc3c2=O)c1 | 2.51 µM | 0.042 µM
20 | COc1cccc(Cn2cnc3sc(-c4ccnc(F)c4)cc3c2=O)c1 | 1.05 µM | 0.083 µM
21 | O=c1c2cc(-c3ccnc4[nH]ccc34)sc2ncn1Cc1cccc(F)c1 | 0.013 µM | 0.001 µM
22 | COc1cccc(CN2CCc3cc(-c4ccc5[nH]ncc5c4)ccc3C2=O)c1 | 2.06 µM | 0.632 µM
23 | COc1cccc(Cn2ccc3cc(-c4ccc5[nH]ncc5c4)ccc3c2=O)c1 | 1.88 µM | 0.107 µM
24 | COc1cccc(Cn2ncc3cc(-c4ccc5[nH]ncc5c4)ccc3c2=O)c1 | > 10 µM | 0.398 µM
25 | COc1cccc(Cn2cnc3sc(-c4ccc(N)nc4)cc3c2=O)c1 | > 10 µM | > 10 µM
26 | COc1cccc(Cn2cnc3sc(-c4ccnc(Cl)c4)cc3c2=O)c1 | > 10 µM | 0.501 µM
